# Exocytosis inh: LAMP-1 surface exposure blockers, TALL-104 cells – cell-based, flow cytometry, MLPCN library, primary screen; TALL-104 LAMP-1 surface exposure; cells stimulated with thapsigargin and PMA; inhibition, % at 10 µM; actives 0.66% (n = 360,000); AID 651702, 2012;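 active = inhibition above about 55%, limit read from the data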
# Tb MetRS inh: T. brucei MetRS inhibitors, primary screen, biochemical, luminescence. methionyl-tRNA synthetase (Trypanosoma brucei brucei). purified T. brucei MetRS, ATP depletion, Kinase-Glo luminescence. inhibition, % at 11.9 µM. actives 0.4% (n = 360,000). AID 624268, 2012;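 active = inhibition above a per-plate cutoff of the control wells' mean inhibition plus 3 SD, cut at about 5.5% in these data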;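 also: 0% = DMSO wells median and 100% = median of wells with control inhibitor compound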
#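 Test system – parasite MetRS enzyme · Reagent – substrates ATP, L-methionine and bulk Escherichia coli tRNA · Doses – 11.9 µM compound single dose, 0.9% DMSO · Times – 15 min enzyme-compound preincubation, 2 h reaction, 10 min detection, 25 °C · Signal – Kinase-Glo luminescence, ATP depletion format · Controls – DMSO-only wells as low control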
# ABCB6 inh MLPCN: ABCB6 transporter inhibitors, primary screen, K562-ABCB6 cells, flow cytometry, MLPCN library; AID 602162, 2011; fluorescence ratio to DMSO, % at 10 µM; K562-ABCB6 porphyrin accumulation, 1 h; stronger effect = lower value; actives 0.19% (n = 360,000);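 active = fluorescence ratio to DMSO below 75%, the collection mean minus 3 SD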;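 also: signal is porphyrin accumulated inside mitochondria; 100% equals median channel fluorescence of DMSO control wells; lower ratio means ABCB6 inhibition with less porphyrin fluorescence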
# MC4R antagonist: MC4R antagonists of cAMP signaling, primary screen, cell-based, TR-FRET, antagonist arm of biased-ligand search | Melanocortin receptor 4 (Homo sapiens), P32245 | MC4R-expressing cells, MTII-stimulated cAMP, LANCE TR-FRET | inhibition, % at 6.5 µM | actives 0.48% (n = 360,000) | AID 540295, 2011;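 active = inhibition above its plate's cutoff, the mean of tested wells on that plate plus 3 SD, cut at about 29% in these data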;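 also: 0% = Melanotan II alone and 100% = Melanotan II plus saturating MCL0020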
# Target sequence (P32245 whole entry, looked up): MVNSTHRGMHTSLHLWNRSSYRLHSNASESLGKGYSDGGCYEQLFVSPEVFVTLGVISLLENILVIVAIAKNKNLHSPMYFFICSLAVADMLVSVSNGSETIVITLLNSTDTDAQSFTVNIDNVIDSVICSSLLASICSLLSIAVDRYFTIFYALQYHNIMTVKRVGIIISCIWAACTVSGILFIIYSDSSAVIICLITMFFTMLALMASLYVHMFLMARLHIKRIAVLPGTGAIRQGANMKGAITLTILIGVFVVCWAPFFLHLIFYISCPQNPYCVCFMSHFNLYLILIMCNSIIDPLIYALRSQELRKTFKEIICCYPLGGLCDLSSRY
#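 Assay system: human MC4R-expressing U2OS cells; reagent: Melanotan II stimulation of cells; dosing: 6.5 µM single dose; timing: compound 30 min, challenge 1 h, detection 1 h; signal: TR-FRET cAMP assay; replicates: one well per compound, no replicates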
# MC4R barr agon: MC4R agonists recruiting beta-arrestin, primary screen, cell-based, luminescence, agonist arm of biased-ligand search. actives 0.98% (n = 360,000). activation, % at 8.9 µM. AID 540308, 2011. U2OS MC4R beta-arrestin complementation; percent of melanotan II response, DMSO zero. Melanocortin receptor 4 (Homo sapiens), P32245;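 active = activation above a per-plate cutoff, the mean activation of sample wells on that plate plus 3 SD, cut at about 8% in these data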
# iPSC survival up: enhancers of single-cell hiPSC survival, primary screen, ATPlite luminescence; actives 0.044% (n = 360,000); survival enhancement, % at 20 µM; AID 602274, 2012; 100% = ROCK inhibitor wells, 0% = DMSO; in the data active = survival enhancement above about 18%;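 also: cells exposed to compounds for 16 hours before the ATP read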
# Starred values were filed as active, the others as inactive; nt = no result shown. Compounds with a hit are over-represented: about 2.6% of the library has one in this group of screens.
SMILES,Exocytosis inh,Tb MetRS inh,ABCB6 inh MLPCN,MC4R antagonist,MC4R barr agon,iPSC survival up
COc1cccc(CNC(=O)CN2C(=O)CC(c3ccccc3)=Nc3ccccc32)c1,-0.8,0.4,96.0,-5.3,-1.2,-0.5
COc1cccc(-c2nnc3sc(-c4ccccc4)nn23)c1,3.3,-0.5,96.0,3.7,1.2,5.6
O=C(CNc1ccc2ccccc2c1)N/N=C/c1ccc([N+](=O)[O-])o1,-1.1,-0.5,98.0,-9.1,11.3*,-4.6
O=C1N[C@@H](Cc2ccccc2)COC(=O)[C@H](Cc2ccc(F)cc2)CC/C=C/C[C@@H]1CC(=O)N(CCO)Cc1ccccc1,58.0*,-0.4,99.0,7.8,-2.3,-3.0
O=C(c1cc2ccccc2o1)N1CCN(S(=O)(=O)c2ccc(F)c(F)c2F)CC1,-1.6,-0.2,97.0,3.2,8.2*,0.4
O=c1[nH]nc(Cc2ccc(-c3ccccc3Cl)o2)c2ccccc12,3.4,-0.1,94.0,-2.1,8.9*,-0.9
CCc1ccc(OCC(=O)NC(=S)Nc2ccc(S(=O)(=O)NC3CCCCC3)cc2)cc1,2.1,-1.0,100.0,-8.6,8.3*,-1.9
CCC(C)(C)NC(=O)C(c1ccc(OC)cc1)N(Cc1ccc(OC)cc1)C(=O)CCC(=O)Nc1cc(C)on1 (stereo unspecified),18.1,-0.1,100.0,14.1,0.2,0.0
COc1cc(OC)cc(-c2noc([C@@H]3O[C@H](CO)[C@H](O)[C@H](O)[C@H]3O)n2)c1,-15.2,0.3,102.0,1.4,-0.8,-1.1
CN(C)C(=O)c1cccc(-c2cnc3c(NC=O)cc(-c4ccccc4N(C)C)cn23)c1,-7.8,0.2,103.0,-33.3,9.2*,1.9
Cc1cccc(N2CCN(C(=O)c3c(-c4ccccc4)noc3C)CC2)c1C,7.9,-0.7,101.0,-16.7,-3.5,0.6
C=CCC(=O)N1CCCC(C(=O)c2ccc(Cl)cc2)C1 (stereo unspecified),1.3,-1.0,99.0,-2.1,-0.7,-0.1
C#CCOCCOCCOCCNc1nc(N2CCN(C(=O)CCCCCCCCCCNC(=O)[C@H]([C@@H](C)CC)n3cc(CCCCN=C(N)N)nn3)CC2)nc(N2CCN(C(=O)CCCCCCCCCCNC(=O)[C@H](CO)n3cc(CCCCCN)nn3)CC2)n1,-4.9,-0.5,78.0,32.5*,-0.9,-3.0
OCCCNc1ncnc2c1ncn2[C@H]1CN(Cc2cccs2)C[C@@H](CO)O1,19.4,-0.2,103.0,7.5,1.5,0.5
COc1cc(NC(=O)c2cc3ccccc3o2)c(OC)cc1Br,-3.1,-0.3,104.0,2.5,19.8*,3.3
CCOC(=O)Cn1c(-c2ccccc2)cc(SC)c(C#N)c1=O,61.3*,-1.1,90.0,-5.6,0.1,2.8
COc1cccc(OC)c1-c1nn2c(-c3cc(-c4ccccc4)n[nH]3)nnc2s1,-12.1,-1.2,93.0,-4.7,36.1*,1.9
O=C(COC(=O)[C@@H]1CCCN1S(=O)(=O)c1ccc(Cl)cc1)NC1CCS(=O)(=O)C1 (stereo partly specified),-4.0,-0.6,101.0,7.0,-0.3,-0.1
O=S(=O)(NCc1ccccc1)NCc1cccc(C(F)(F)F)c1,3.1,-0.6,100.0,10.1,-0.7,-0.7
Cn1c(/C=C/c2cccc([N+](=O)[O-])c2)c([N+](=O)[O-])c(=O)n(C)c1=O,-2.0,1.5,93.0,-1.4,-1.8,0.1
CCOC(=O)c1sc(NC(=O)COC(=O)CNC(=O)C2CCCCC2)c(C(=O)OCC)c1C,-2.5,-0.5,91.0,8.0,1.1,0.0
CCOc1ccc(NC(=O)COC(=O)c2ccc3c(c2)OCCO3)cc1,-3.9,-0.2,98.0,4.1,1.4,-0.5
CCOC(=O)C1=C(c2ccccc2)NC(=O)NC1c1ccc(O)c(Cl)c1 (stereo unspecified),-0.7,-0.7,100.0,8.6,52.2*,0.0
Cc1ccc2c(cnn2C(=O)CCCC(=O)NCc2ccc(Cl)cc2)c1,5.9,0.2,100.0,-6.2,8.6*,7.1
COc1ccc(CC(=O)Nc2c(C(N)=O)oc3ccccc23)cc1OC,-3.1,-0.3,94.0,11.4,-2.2,-0.1
SMILES,Exocytosis inh,Tb MetRS inh,ABCB6 inh MLPCN,MC4R antagonist,MC4R barr agon,iPSC survival up
O=C(CSc1nnc2ccc(-c3cccnc3)nn12)Nc1ccccc1,-5.1,-0.5,96.0,3.4,-3.4,0.0
CCOc1ccccc1NC(=O)NC1(C(=O)NCc2cccnc2)CCCCC1,-7.4,-0.5,98.0,12.6,-0.1,0.5
CN(C)CCCN(C(=O)c1ccc(S(=O)(=O)N(C)C2CCCCC2)cc1)c1nc2ccc(Br)cc2s1,9.2,-0.5,87.0,3.6,-1.7,0.5
CCOC(=O)c1ccc(S(=O)(=O)N2CCC(N3CCCCCC3)CC2)cc1,-9.4,-0.1,99.0,11.7,-0.3,0.2
N#C/C(=C/c1ccc(Sc2nc3ccccc3[nH]2)o1)c1cccc(Br)c1,6.7,18.6*,88.0,10.2,-2.5,-1.7
COc1ccccc1N/C(=N/S(=O)(=O)c1ccc(C)cc1)c1ccc(Cl)cc1,-1.2,0.1,93.0,29.7*,0.2,6.1
Cc1c(N=C2C=CC(=O)c3ccccc32)c(=O)n(-c2ccccc2)n1C,95.2*,1.0,104.0,-16.0,-0.9,-4.2
Cc1ccc(C(=O)CN2/C(=C(\O)c3ccccc3)C(=O)c3ccccc3S2(=O)=O)c(C)c1,-1.2,-1.1,97.0,-2.5,12.4*,-1.6
COc1ccc(CNC(=O)c2ccc(N3CCOCC3)c([N+](=O)[O-])c2)cc1,-2.3,-0.1,99.0,16.1,1.0,1.0
CN(NC(=O)C(=O)NCc1ccco1)C(=O)Nc1ccc(Cl)cc1,-11.0,-0.6,94.0,nt,nt,-0.7
Cc1ccc(S(=O)(=O)/N=C(/Nc2ccc(F)cc2F)c2ccc(F)cc2)cc1,-0.8,-0.9,95.0,2.6,-1.1,1.4
O=C(Nc1ccccc1O)C(c1ccccc1)c1ccccc1,12.1,-0.3,85.0,-1.4,1.5,0.0
O=C(NCCN1C(=O)S/C(=C\c2ccc(Cl)c(Cl)c2)C1=O)c1cnccn1,-6.9,0.4,97.0,6.5,1.2,-1.1

# Bioassay records from PubChem BioAssay.
